Assay results from ChEMBL document CHEMBL1129346, “First examples of peptidomimetic inhibitors of interleukin-1 beta converting enzyme” (J Med Chem, 1996).

Columns and labels:
Caspase-1 (Homo sapiens) [1] = molecular target: T1, Caspase-1 (Homo sapiens) (UniProt P29466); assay: Second order rate constant of inactivation for compound was measured against Interleukin-1-beta converting enzyme partially purified from THP-1 cells
T1 sequence (whole entry): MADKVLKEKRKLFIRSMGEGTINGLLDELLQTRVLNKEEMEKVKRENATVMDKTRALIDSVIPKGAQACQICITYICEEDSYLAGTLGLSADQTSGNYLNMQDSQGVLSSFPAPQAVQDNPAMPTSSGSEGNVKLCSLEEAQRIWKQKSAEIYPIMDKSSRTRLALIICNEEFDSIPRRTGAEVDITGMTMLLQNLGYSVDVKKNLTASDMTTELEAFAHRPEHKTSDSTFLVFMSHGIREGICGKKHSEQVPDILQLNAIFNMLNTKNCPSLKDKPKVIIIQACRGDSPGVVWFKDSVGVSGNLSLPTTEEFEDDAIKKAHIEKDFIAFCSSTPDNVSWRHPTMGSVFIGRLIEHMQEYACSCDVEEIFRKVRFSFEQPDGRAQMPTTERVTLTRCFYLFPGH
In short: (§1)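 ICE was partially purified from THP-1 cells by DEAE-Sephacel and Sephadex G-75 steps. Fluorescence progress curves were recorded at 37 °C over 30 min, and the nonlinear curves were analysed by the Tian–Tsou method. Standard error was <10%.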

Caspase-1 (Homo sapiens) [2] = molecular target: T1, Caspase-1 (Homo sapiens); assay: The binding affinity of compound was measured against Interleukin-1-beta converting enzyme in monocytic cells; format: cell-based
In short: as §1, with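 “steps. The assay buffer was 10 mM HEPES pH 7.5 with 25% glycerol and 1 mM DTT, and the substrate was 10 μM Suc-Tyr-Val-Ala-Asp-AMC.” for “steps.”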

Compound	k obs / 1 (Caspase-1 (Homo sapiens) [1]) [M⁻¹ s⁻¹]	k obs / 1 (Caspase-1 (Homo sapiens) [2]) [M⁻¹ s⁻¹]
O=C(O)C[C@H](NC(=O)Cn1c(-c2ccc(F)cc2)ncc(NC(=O)OCc2ccccc2)c1=O)C(=O)COc1cc(C(F)(F)F)nn1-c1ccccc1	–	157000
CC(C)[C@H](NC(=O)OCc1ccccc1)C(=O)N[C@@H](C)C(=O)N[C@@H](CC(=O)O)C(=O)COC(=O)c1c(Cl)cccc1Cl	432000	–
O=C(O)C[C@H](NC(=O)Cn1c(-c2ccc(F)cc2)ncc(NC(=O)OCc2ccccc2)c1=O)C(=O)COP(=O)(c1ccccc1)c1ccccc1	–	145000
O=C(O)C[C@H](NC(=O)Cn1c(-c2cccnc2)ncc(NC(=O)OCc2ccccc2)c1=O)C(=O)COc1cc(C(F)(F)F)nn1-c1ccccc1	145000	–
Cc1ncc(NC(=O)OCc2ccccc2)c(=O)n1CC(=O)N[C@@H](CC(=O)O)C(=O)COc1cc(C(F)(F)F)nn1-c1ccccc1	95000	–

Other lines, results leading:

k obs / 1 (Caspase-1 (Homo sapiens) [1]) [M⁻¹ s⁻¹]	k obs / 1 (Caspase-1 (Homo sapiens) [2]) [M⁻¹ s⁻¹]	Compound
46000	–	O=C(O)C[C@H](NC(=O)Cn1c(-c2ccc(F)cc2)ncc(NC(=O)c2ccco2)c1=O)C(=O)COC(=O)c1c(Cl)cccc1Cl
90000	–	CN(C)CCCCCC(=O)Nc1cnc(-c2ccc(F)cc2)n(CC(=O)N[C@@H](CC(=O)O)C(=O)COC(=O)c2c(Cl)cccc2Cl)c1=O
36000	–	Nc1cnc(-c2ccc(F)cc2)n(CC(=O)N[C@@H](CC(=O)O)C(=O)COC(=O)c2c(Cl)cccc2Cl)c1=O
90000	–	O=C(O)C[C@H](NC(=O)Cn1c(-c2ccc(F)cc2)ncc(NS(=O)(=O)c2ccccc2)c1=O)C(=O)COC(=O)c1c(Cl)cccc1Cl
268000	–	O=C(O)C[C@H](NC(=O)Cn1c(-c2ccc(F)cc2)ncc(NC(=O)OCc2ccccc2)c1=O)C(=O)COC(=O)c1c(Cl)cccc1Cl
148000	–	O=C(O)C[C@H](NC(=O)Cn1c(-c2ccc(F)cc2)ncc(NC(=O)NCc2ccccc2)c1=O)C(=O)COC(=O)c1c(Cl)cccc1Cl
